Data set [1] deals with HeLa. Kind of data set: Cytotoxicity against human HeLa cells assessed as cell viability measured after 48 hrs by MTS assay. It is filed as functional, cell-based. In a few lines:
(§1)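 MCF-7 and HeLa cells seeded at 4×10^3 cells/well 24 h before treatment, then exposed to compounds for 48 h or 72 h. Viability measured by MTS assay and IC50 derived; top concentration tested 1 µM.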
On the technique in general: Formazan colour is commonly taken as a measure of viable cells.

The nature of data set [2]: Ratio of aqueous solubility of compound to aqueous solubility of paclitaxel. The class given is physicochemical. To be noted: buffer.
Data set [3] concerns MCF7. In words: Cytotoxicity against human MCF7 cells assessed as cell viability measured after 72 hrs by MTS assay. The class given is functional, cell-based. Conditions: MCF7, 72 h. In a few lines: as §1
The nature of data set [4]: Aqueous solubility of the compound. The class given is physicochemical.
Data set [5] relates to MCF7. In words: Cytotoxicity against human MCF7 cells assessed as cell viability measured after 48 hrs by MTS assay. Conditions: MCF7, 48 h. The class given is functional, cell-based. The essentials: as §1
The test system of data set [6] is HeLa. Kind of data set: Cytotoxicity against human HeLa cells assessed as cell viability measured after 72 hrs by MTS assay. It is filed as functional, cell-based. In a few lines: as §1
Data set [7] in a line: Chemical stability of the compound assessed as paclitaxel release in presence of FBS measured after 5 hrs by HPLC analysis. To be noted: cattle. It is filed as physicochemical. The essentials:
(§2)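 Compound solution added to fetal bovine serum (400 µl into 3600 µl) and incubated at 37 °C. At set time points, 100 µl aliquots were quenched with 300 µl acetonitrile and centrifuged 5 min at 10,000 rpm. Supernatant analysed by HPLC for intact prodrug and released paclitaxel.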

The test system of data set [8] is Mus musculus. Kind of data set: Acute toxicity in mouse allografted with mouse S180 cells assessed as mouse survival at 90 mg/kg, iv administered 4 times per day post 24 hrs of tumor implantation. It is filed as organism-based, CCRF S-180. Conditions: in vivo.
The subject of data set [9] is Mus musculus. Kind of data set: Toxicity in mouse allografted with mouse S180 cells assessed as change in body weight at 25 mg/kg, iv administered 4 time a day post 24 hrs of tumor implantation measured after 10 days (reference value: -2.8%). To be noted: in vivo, 240 h. It is filed as organism-based, CCRF S-180.
Data set [10] deals with CCRF S-180. In words: Antitumor activity against mouse S180 cells allografted in mouse assessed as tumor weight at 25 mg/kg, iv administered 4 time a day post 24 hrs of tumor implantation measured after 10 days (reference value: 7.35g). The class given is functional.
Data set [11] can be described thus: Metabolic stability in mouse plasma assessed as compound degradation at 37 degC measured after 10 hrs. To be noted: read-out: Drug degradation. The class given is ADME, cell-free. The essentials:
(§3)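 Compound incubated in mouse plasma at 37 °C for up to 48 h. Remaining compound and released paclitaxel measured at intervals, expressed as detected concentration divided by total concentration. In a separate incubation, 10 mM dithiothreitol was added.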

Data set [12] concerns Plasma. Kind of data set: Metabolic stability in mouse plasma assessed as paclitaxel release at 37 degC in presence of dithiotheitol measured after 10 min. The class given is ADME, cell-free. The essentials:
as §3

In data set [13] the test system is Mus musculus. In words: Toxicity in mouse allografted with mouse S180 cells assessed as mortality at 25 mg/kg, iv administered 4 time a day post 24 hrs of tumor implantation. It is filed as organism-based, CCRF S-180. Conditions: in vivo. The essentials: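 S-180 cells were implanted subcutaneously in mice, 8 per group. Starting 24 h later, dosing was iv every other day for 4 doses, with dose expressed as paclitaxel-equivalent. Prodrug vehicle was 5% glucose. Paclitaxel was given in cremophor/ethanol (50%/50%) diluted 10-fold with 5% glucose. Vehicle controls received 5% glucose. Deaths were counted up to day 10.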

Data set [14] concerns CCRF S-180. Kind of data set: Antitumor activity against mouse S180 cells allografted in mouse assessed as tumor growth inhibition at 25 mg/kg, iv administered 4 time a day post 24 hrs of tumor implantation measured after 10 days. The class given is functional. To be noted: CCRF S-180, iv, read-out: TGI.
A short description of data set [15]: Toxicity in mouse. The class given is organism-based. To be noted: in vivo.
Data set [16] concerns Mus musculus. In words: Acute toxicity in mouse allografted with mouse S180 cells at 60 mg/kg, iv administered 4 times per day post 24 hrs of tumor implantation measured after 24 hrs. The class given is organism-based, CCRF S-180. Conditions: in vivo.
The nature of data set [17]: Chemical stability of the compound assessed as paclitaxel release in presence of FBS measured after 4 hrs by HPLC analysis. It is filed as physicochemical. Conditions: cattle. In a few lines:
as §2

Data set [18] deals with HeLa. In words: Cytotoxicity against human HeLa cells at 1 uM by MTS assay. The class given is functional, cell-based. The essentials:
as §1

The subject of data set [19] is MCF7. In words: Cytotoxicity against human MCF7 cells at 1 uM by MTS assay. The class given is functional, cell-based. In a few lines: as §1
The nature of data set [20]: Chemical stability of the compound assessed as compound degradation in presence of FBS measured after 4 hrs by HPLC analysis. It is filed as physicochemical. To be noted: cattle. In a few lines:
as §2

Each structure is given as a SMILES string. In brackets after ≈: the same amount, converted by molar mass. Activity calls are given as the source filed them. The rule behind the calls is not given here.

Usually IC50 stands for the concentration at which inhibition is half-maximal. What is called solubility is the concentration that dissolves in the medium under given conditions. Low readings indicate little dissolved substance, high ones much dissolved substance. As to `CC(=O)O[C@H]1C(=O)[C@@]2(C)[C@H]([C@H](OC(=O)c3ccccc3)[C@]3(O)C[C@H](OC(=O)[C@H](OC(=O)CN4CCOCC4)[C@@H](NC(=O)c4ccccc4)c4ccccc4)C(C)=C1C3(C)C)[C@]1(OC(C)=O)CO[C@@H]1C[C@@H]2O`, the IC50 in data set [1] is 0.0492 µM; in data set [3] it was 0.00349 µM; in [5] it was 0.012 µM; in data set [6] it was 0.0229 µM. In addition, the Ratio in data set [2] was 400. The molecule further gave a solubility in [4] of 100 µg/mL (≈ 102 µM).

As to `CC(=O)O[C@H]1C(=O)[C@@]2(C)[C@H]([C@H](OC(=O)c3ccccc3)[C@]3(O)C[C@H](OC(=O)[C@H](OC(=O)CCC(=O)NCCN4CCOCC4)[C@@H](NC(=O)c4ccccc4)c4ccccc4)C(C)=C1C3(C)C)[C@]1(OC(C)=O)CO[C@@H]1C[C@@H]2O`, the IC50 was 0.0198 µM in data set [1], 0.00074 µM in data set [3], 0.00423 µM in data set [5] and 0.0146 µM in data set [6]. In addition, in [2], the Ratio turned out to be 2000. Further, the Drug metabolism entry in data set [7] was “metabolite_detected”. In data set [4], the solubility is 500 µg/mL (≈ 469 µM).

Turning to `CC(=O)O[C@H]1C(=O)[C@@]2(C)[C@H]([C@H](OC(=O)c3ccccc3)[C@]3(O)C[C@H](OC(=O)[C@H](OC(=O)OCCSSCC(=O)N[C@H](CC(=O)NCCN4CCOCC4)C(=O)NCCN4CCOCC4)[C@@H](NC(=O)c4ccccc4)c4ccccc4)C(C)=C1C3(C)C)[C@]1(OC(C)=O)CO[C@@H]1C[C@@H]2O`, the IC50 in [1] was determined as 0.0206 µM; in [3], 0.00407 µM; in [5], 0.00745 µM; in data set [6], 0.014 µM. The Survival in data set [8] came to 1 weeks. The Activity in data set [9] was -16.1%; in data set [10], 3.43 g; in data set [13], “Non-toxic”. For the same molecule, in [2], the Ratio is listed as 20000. Besides, the metabolised at 10 h in [11] stood at 100%. In data set [4], this molecule returned a solubility of 5000 µg/mL (≈ 3600 µM). The Drug metabolism entry in [12] is reported as “metabolite_detected”. For the same molecule, the inhibition in vivo at 25 mg/kg in data set [14] was found to be 54%.

Consider `CC(=O)O[C@H]1C(=O)[C@@]2(C)[C@H]([C@H](OC(=O)c3ccccc3)[C@]3(O)C[C@H](OC(=O)[C@H](O)[C@@H](NC(=O)c4ccccc4)c4ccccc4)C(C)=C1C3(C)C)[C@]1(OC(C)=O)CO[C@@H]1C[C@@H]2O` [PACLITAXEL], for which the IC50 in data set [1] turned out to be 0.0233 µM; in data set [3], 0.00125 µM; in data set [5], 0.0031 µM; in data set [6], 0.0126 µM. The Activity in [9] is given as -28.1%; in data set [10], 3.34 g; in data set [16] it was “Toxic”. Moreover, in data set [15], the MTD stood at 30 mg/kg. Further, in data set [14], the inhibition in vivo at 25 mg/kg is 56%.

In the case of `CC(=O)O[C@H]1C(=O)[C@@]2(C)[C@H]([C@H](OC(=O)c3ccccc3)[C@]3(O)C[C@H](OC(=O)[C@H](OC(=O)NCCN4CCOCC4)[C@@H](NC(=O)c4ccccc4)c4ccccc4)C(C)=C1C3(C)C)[C@]1(OC(C)=O)CO[C@@H]1C[C@@H]2O`, the IC50 in [1], in data set [3], in data set [5] and in [6] was greater than 1 µM each time. In addition, the Ratio in [2] turned out to be 2000. In addition, the Drug metabolism result in [17] is “metabolite_notdetected”. Moreover, the outcome in data set [18] and in data set [19] was inactive. For the same molecule, the Stability result in data set [20] is on record as “Unstable”. The same molecule gave a solubility in data set [4] of 500 µg/mL (≈ 495 µM).

The values are drawn from ChEMBL document CHEMBL3822413, “Design, synthesis, and evaluation of water-soluble morpholino-decorated paclitaxel prodrugs with remarkably decreased toxicity” (Bioorg Med Chem Lett, 2016).
